# Data: PubChem BioAssay AID488910 (Broad Institute, 2010)
# The campaign covered roughly 20,000 compounds. About 25 (0.1%) were called active. What follows is part of a selection rich in actives, with near analogues and random picks from the rest. A number with no mark means an inactive call.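 How the source made its calls: active means mean replicate protection from cytokine-induced ATP loss at least 50% and at least 75% of replicates each reaching 50%; inconclusive means meets only one of the two criteria, mean or replicate share; inactive means fails both the mean and replicate share criteria.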
# Experiment: protection of INS-1E cells from cytokine death, primary screen, ATP luminescence, single point (AID 488910)
# Details: INS-1E cytokine-induced death, 48 h, at 10 µM, stronger effect = higher value, normalised: neutral wells 0, positive control 100
# Summary of the method: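 Assay system: INS-1E rat cells / Quantity: 8000 cells per well / Medium: RPMI without phenol red, 5% FBS / Probe or stimulus: three-cytokine cocktail (IFN-γ, TNF-α, IL-1β) / Dosing: one compound concentration, pin transfer / Timing: 48 h co-treatment, 10 min post-lysis read / Technique: CellTiter-Glo luminescence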
row,SMILES,protection from cytokine-induced ATP loss [%]
1,Cc1ccc(S(=O)(=O)N(C)C[C@H]2Oc3c(NS(=O)(=O)c4cccs4)cccc3C(=O)N([C@@H](C)CO)C[C@@H]2C)cc1,-3.52
2,C[C@@H]1CN([C@H](C)CO)C(=O)c2cccc(NC(=O)Nc3ccccc3)c2O[C@H]1CN(C)Cc1ccccc1,3.52
3,Cc1ccc(S(=O)(=O)N(C)C[C@@H]2Oc3c(NC(=O)Nc4ccc(F)cc4)cccc3C(=O)N([C@H](C)CO)C[C@H]2C)cc1,40.9
4,C[C@H]1CN([C@@H](C)CO)C(=O)c2cc(NC(=O)Cn3cnnn3)ccc2O[C@@H]1CN(C)C(=O)Nc1ccccc1,2.24
5,C[C@@H]1CN([C@@H](C)CO)C(=O)c2cccc(NS(=O)(=O)c3ccc(Cl)cc3)c2O[C@@H]1CN(C)Cc1ccccc1,-3.08
6,Cc1ccc(S(=O)(=O)N(C)C[C@H]2Oc3ccc(NC(=O)CCCCCC(=O)Nc4ccccc4N)cc3C(=O)N([C@H](C)CO)C[C@H]2C)cc1,-6.48
7,C[C@@H]1CN([C@H](C)CO)C(=O)c2cc(NS(=O)(=O)c3ccccc3)ccc2O[C@H]1CN(C)S(=O)(=O)c1ccc(Cl)cc1,-7.86
8,C[C@@H]1CN([C@@H](C)CO)C(=O)c2cc(NS(=O)(=O)c3ccccc3)ccc2O[C@@H]1CN(C)Cc1ccc(C(=O)O)cc1,5.28
9,CC(C)NC(=O)Nc1ccc2c(c1)C(=O)N([C@@H](C)CO)C[C@H](C)[C@@H](CN(C)S(C)(=O)=O)O2,2.67
10,C[C@@H]1CN([C@@H](C)CO)C(=O)c2cc(NS(C)(=O)=O)ccc2O[C@@H]1CN(C)C(=O)Nc1ccccc1,-5.38
11,COc1ccc(NC(=O)N(C)C[C@@H]2Oc3c(NS(C)(=O)=O)cccc3C(=O)N([C@H](C)CO)C[C@H]2C)cc1,3.08
12,CC(C)NC(=O)N(C)C[C@H]1Oc2ccc(NC(=O)Cn3cnnn3)cc2CC(=O)N([C@H](C)CO)C[C@H]1C,-1.35
13,Cc1noc(C)c1NC(=O)Nc1ccc2c(c1)C(=O)N([C@@H](C)CO)C[C@H](C)[C@H](CN(C)Cc1ccc(-c3ccccc3)cc1)O2,-3.13
14,C[C@@H]1CN([C@H](C)CO)C(=O)c2cc(NS(=O)(=O)c3cn(C)cn3)ccc2O[C@H]1CN(C)S(=O)(=O)c1ccc(Cl)cc1,0.346
15,C[C@@H]1CN([C@H](C)CO)C(=O)Cc2cc(NC(=O)Nc3ccc(C(F)(F)F)cc3)ccc2O[C@@H]1CN(C)S(=O)(=O)c1ccccc1,-5.63
16,COc1ccc(NC(=O)N(C)C[C@@H]2Oc3c(NS(=O)(=O)c4ccc(OC)cc4)cccc3C(=O)N([C@H](C)CO)C[C@@H]2C)cc1,8.49
